Reference: ChEMBL document CHEMBL1240487, “Discovery of a potent, selective, and orally bioavailable pyridinyl-pyrimidine phthalazine aurora kinase inhibitor” (J Med Chem, 2010)

Experiments:
[1] = target: Mitogen-activated protein kinase 3 (Homo sapiens, UniProt P27361); experiment: Inhibition of Erk1 by HTRF assay
How it was run: (§1)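 Enzyme inhibition was run with ATP at its Km for each kinase. Values are averages of at least two determinations.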

[2] = target: Tyrosine-protein kinase JAK2 (Homo sapiens, UniProt O60674); experiment: Inhibition of Jak2 by HTRF assay; how it was run: as §1
Chain of Tyrosine-protein kinase JAK2 (O60674 whole entry): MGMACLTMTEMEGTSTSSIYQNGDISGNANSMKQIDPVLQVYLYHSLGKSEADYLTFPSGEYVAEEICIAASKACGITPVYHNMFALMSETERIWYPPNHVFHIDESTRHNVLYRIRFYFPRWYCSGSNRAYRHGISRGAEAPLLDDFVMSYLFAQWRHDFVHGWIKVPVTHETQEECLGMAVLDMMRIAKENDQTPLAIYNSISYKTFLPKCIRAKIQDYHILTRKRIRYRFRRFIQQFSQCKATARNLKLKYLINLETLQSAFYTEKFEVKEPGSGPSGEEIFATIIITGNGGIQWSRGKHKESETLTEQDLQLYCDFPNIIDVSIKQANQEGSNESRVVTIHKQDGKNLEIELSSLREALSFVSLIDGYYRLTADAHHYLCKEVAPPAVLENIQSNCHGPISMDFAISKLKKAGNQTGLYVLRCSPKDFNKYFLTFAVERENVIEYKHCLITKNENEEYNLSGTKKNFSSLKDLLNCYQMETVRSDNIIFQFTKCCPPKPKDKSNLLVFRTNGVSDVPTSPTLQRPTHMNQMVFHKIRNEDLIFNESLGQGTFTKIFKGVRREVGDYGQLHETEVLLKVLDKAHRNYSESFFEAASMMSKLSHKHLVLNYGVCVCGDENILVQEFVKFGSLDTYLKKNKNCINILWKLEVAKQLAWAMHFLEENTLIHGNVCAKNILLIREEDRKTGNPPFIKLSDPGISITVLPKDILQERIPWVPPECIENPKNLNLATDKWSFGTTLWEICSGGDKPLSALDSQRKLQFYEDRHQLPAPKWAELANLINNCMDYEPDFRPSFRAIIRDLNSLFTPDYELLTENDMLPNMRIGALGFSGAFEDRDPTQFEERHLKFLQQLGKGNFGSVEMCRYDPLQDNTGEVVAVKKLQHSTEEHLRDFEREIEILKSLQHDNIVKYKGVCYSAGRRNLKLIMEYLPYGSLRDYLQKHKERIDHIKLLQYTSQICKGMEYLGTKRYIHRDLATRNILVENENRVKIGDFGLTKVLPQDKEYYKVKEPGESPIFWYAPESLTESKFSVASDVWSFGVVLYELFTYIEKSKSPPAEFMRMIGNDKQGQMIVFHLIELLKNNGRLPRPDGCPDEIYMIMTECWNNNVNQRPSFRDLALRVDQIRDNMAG

[3] = target: T1, Aurora kinase A/Targeting protein for Xklp2 (Homo sapiens, UniProt O14965); experiment: Inhibition of Aurora A/TPX2 (1-43) by HTRF assay; format: protein-complex assay; how it was run: as §1
T1 sequence (O14965 whole entry): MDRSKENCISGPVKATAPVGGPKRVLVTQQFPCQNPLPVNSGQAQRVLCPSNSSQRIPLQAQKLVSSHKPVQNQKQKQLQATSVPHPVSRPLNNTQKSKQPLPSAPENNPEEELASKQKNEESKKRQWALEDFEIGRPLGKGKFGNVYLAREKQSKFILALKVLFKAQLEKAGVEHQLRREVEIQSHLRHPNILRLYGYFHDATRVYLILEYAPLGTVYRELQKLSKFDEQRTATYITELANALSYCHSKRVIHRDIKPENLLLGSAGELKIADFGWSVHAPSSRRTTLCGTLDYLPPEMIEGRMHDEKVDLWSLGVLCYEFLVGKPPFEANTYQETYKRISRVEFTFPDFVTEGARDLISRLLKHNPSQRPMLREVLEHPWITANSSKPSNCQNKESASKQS
T1 sequence (Q9ULW0 whole entry): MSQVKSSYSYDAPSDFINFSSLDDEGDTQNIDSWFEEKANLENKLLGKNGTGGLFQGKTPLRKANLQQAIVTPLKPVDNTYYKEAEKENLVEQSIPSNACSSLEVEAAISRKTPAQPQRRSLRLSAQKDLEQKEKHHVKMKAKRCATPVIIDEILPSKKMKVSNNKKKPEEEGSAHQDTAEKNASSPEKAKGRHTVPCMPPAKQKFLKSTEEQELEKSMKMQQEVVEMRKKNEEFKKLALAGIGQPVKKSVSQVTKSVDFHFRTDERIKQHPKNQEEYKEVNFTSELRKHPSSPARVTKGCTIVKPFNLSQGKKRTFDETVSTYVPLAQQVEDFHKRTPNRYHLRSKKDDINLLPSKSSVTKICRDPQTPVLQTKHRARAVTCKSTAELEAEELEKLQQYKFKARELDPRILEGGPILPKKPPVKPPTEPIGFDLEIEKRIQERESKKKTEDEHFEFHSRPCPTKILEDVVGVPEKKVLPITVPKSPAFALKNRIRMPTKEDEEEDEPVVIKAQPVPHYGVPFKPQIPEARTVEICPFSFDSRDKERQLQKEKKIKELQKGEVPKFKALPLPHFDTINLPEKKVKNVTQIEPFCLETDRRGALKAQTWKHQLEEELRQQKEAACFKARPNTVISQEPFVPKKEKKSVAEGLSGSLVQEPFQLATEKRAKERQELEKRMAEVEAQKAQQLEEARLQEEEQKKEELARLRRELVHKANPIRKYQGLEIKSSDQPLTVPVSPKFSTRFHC

[4] = target: Aurora kinase B (Homo sapiens, UniProt Q96GD4); experiment: Inhibition of Aurora B by HTRF assay; how it was run: as §1
Chain of Aurora kinase B (Q96GD4 whole entry): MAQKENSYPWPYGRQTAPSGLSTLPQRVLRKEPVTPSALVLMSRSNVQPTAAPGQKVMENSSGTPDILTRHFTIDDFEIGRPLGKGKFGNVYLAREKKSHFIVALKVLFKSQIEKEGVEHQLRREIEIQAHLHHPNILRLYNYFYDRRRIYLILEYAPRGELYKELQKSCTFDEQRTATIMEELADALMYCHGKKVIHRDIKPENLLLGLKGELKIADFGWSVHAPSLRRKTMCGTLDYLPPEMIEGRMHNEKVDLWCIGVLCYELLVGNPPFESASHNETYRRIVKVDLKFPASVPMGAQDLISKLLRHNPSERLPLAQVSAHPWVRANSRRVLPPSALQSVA

[5] = target: Ribosomal protein S6 kinase beta-1 (Homo sapiens, UniProt P23443); experiment: Inhibition of p70s6k by HTRF assay; how it was run: as §1
Chain of Ribosomal protein S6 kinase beta-1 (P23443 whole entry): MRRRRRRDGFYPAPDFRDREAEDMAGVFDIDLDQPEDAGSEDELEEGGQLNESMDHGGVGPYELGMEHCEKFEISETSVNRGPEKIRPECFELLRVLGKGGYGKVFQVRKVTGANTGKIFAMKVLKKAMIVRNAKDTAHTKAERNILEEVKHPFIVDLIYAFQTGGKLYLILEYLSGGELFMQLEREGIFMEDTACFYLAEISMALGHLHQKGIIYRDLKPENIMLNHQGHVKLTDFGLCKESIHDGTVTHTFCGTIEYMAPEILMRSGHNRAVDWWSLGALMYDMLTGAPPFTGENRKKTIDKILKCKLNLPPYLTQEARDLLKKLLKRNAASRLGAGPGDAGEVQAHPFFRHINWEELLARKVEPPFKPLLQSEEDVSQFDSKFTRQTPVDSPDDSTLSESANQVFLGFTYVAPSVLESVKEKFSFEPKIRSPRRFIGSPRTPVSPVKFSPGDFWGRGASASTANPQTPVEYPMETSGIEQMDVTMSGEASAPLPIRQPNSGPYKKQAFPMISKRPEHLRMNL

[6] = target: T2, Ephrin type-B receptor 4 (Homo sapiens, UniProt P54760); experiment: Inhibition of EphB4 by HTRF assay; how it was run: as §1
T2 sequence (P54760 whole entry): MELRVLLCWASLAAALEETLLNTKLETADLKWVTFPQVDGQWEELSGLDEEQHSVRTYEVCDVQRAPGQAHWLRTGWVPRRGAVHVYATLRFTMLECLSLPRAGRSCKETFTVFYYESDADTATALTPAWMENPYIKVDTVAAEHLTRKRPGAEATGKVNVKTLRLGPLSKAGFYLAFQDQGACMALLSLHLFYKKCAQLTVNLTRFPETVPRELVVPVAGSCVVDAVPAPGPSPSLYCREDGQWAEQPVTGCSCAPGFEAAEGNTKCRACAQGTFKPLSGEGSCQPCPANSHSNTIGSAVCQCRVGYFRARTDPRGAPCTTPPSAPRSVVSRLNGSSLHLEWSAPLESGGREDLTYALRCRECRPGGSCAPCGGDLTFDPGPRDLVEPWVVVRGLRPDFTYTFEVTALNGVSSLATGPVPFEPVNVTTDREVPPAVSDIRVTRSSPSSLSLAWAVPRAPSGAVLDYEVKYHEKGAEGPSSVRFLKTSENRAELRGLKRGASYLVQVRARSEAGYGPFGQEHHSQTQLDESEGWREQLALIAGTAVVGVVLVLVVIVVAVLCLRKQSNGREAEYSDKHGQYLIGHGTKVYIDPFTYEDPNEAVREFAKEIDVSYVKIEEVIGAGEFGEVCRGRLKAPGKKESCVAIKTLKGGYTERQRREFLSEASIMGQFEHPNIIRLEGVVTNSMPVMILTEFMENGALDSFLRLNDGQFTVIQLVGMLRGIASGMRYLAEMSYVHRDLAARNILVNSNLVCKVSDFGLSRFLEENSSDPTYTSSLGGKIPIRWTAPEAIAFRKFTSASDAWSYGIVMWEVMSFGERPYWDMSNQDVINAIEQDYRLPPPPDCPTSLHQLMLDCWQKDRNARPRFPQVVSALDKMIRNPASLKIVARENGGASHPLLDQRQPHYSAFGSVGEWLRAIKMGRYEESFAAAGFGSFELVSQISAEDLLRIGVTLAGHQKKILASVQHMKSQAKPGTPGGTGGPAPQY

[7] = target: T3, Tyrosine-protein kinase ZAP-70 (Homo sapiens, UniProt P43403); experiment: Inhibition of Zap70 by HTRF assay; how it was run: as §1
T3 sequence (P43403 whole entry): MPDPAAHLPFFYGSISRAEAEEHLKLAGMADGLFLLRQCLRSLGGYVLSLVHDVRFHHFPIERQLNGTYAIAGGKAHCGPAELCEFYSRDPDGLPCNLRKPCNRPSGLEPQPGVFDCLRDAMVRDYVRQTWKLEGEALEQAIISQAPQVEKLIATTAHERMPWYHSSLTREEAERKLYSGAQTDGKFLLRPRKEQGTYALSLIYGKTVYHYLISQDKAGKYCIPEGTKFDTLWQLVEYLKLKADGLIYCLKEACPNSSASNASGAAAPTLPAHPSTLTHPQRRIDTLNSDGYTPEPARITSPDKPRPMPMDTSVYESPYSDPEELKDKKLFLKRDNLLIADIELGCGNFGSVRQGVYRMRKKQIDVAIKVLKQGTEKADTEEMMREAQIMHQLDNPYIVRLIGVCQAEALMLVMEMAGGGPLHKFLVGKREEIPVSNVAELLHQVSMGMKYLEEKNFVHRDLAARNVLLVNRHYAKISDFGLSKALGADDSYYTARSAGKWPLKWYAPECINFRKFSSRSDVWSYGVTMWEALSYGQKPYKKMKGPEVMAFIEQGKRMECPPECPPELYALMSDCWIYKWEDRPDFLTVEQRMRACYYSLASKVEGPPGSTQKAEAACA

[8] = target: Mitogen-activated protein kinase 9 (Homo sapiens, UniProt P45984); experiment: Inhibition of JNK2 by HTRF assay; how it was run: as §1
Chain of Mitogen-activated protein kinase 9 (P45984 whole entry): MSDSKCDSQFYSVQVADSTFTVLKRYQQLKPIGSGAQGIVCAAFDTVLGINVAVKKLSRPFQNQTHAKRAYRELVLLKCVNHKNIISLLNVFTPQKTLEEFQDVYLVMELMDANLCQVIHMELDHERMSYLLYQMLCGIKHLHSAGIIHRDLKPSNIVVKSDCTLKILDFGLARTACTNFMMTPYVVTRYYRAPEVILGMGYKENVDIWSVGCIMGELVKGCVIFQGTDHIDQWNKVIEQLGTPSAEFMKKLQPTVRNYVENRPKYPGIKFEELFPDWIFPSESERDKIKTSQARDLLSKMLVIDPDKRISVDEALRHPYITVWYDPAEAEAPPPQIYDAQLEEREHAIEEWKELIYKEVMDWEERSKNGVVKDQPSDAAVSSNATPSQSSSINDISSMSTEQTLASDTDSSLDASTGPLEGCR

Chain of Mitogen-activated protein kinase 3 (P27361 whole entry): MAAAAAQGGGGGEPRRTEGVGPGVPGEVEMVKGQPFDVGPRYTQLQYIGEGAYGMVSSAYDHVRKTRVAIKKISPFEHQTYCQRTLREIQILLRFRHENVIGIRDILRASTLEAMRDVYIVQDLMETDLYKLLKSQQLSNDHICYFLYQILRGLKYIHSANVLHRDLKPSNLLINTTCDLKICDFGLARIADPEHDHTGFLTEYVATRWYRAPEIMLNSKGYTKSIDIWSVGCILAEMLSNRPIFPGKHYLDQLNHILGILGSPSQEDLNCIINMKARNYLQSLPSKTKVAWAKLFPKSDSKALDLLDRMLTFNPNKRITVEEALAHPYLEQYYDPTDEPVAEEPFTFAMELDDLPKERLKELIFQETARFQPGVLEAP

Row | IC50 [1] | IC50 [2] | IC50 [3] | IC50 [4] | IC50 [5] | IC50 [6] | IC50 [7] | IC50 [8] | Compound
1 | > 1000 nM | > 1000 nM | 16 nM | 9 nM | > 1000 nM | > 1000 nM | > 1000 nM | > 1000 nM | CNc1nccc(-c2cccnc2Oc2ccc(NC(=O)c3ccccc3Nc3ccccc3)cc2)n1
2 | > 8000 nM | > 8000 nM | 586 nM | 66 nM | > 8000 nM | > 8000 nM | > 8000 nM | > 8000 nM | CNc1nccc(-c2cccnc2Oc2ccc(NC(=O)c3cccc(C(F)(F)F)c3)cc2C)n1
3 | > 25000 nM | > 25000 nM | 41 nM | 15 nM | > 25000 nM | > 25000 nM | > 25000 nM | > 25000 nM | CNc1nccc(-c2cccnc2Oc2ccc(Nc3nnc(-c4ccc(F)cc4)c4ccccc34)cc2)n1
